Test results reported in ChEMBL document CHEMBL1914293, “Pharmacophore-based discovery of FXR-agonists. Part II: identification of bioactive triterpenes from Ganoderma lucidum” (Bioorg Med Chem, 2011).
The source made the active and inactive calls. The calls are words filed in the database; no cut-off is given here.

Legend:
Format in all cases: functional, cell-based
[1] = tested on: HUVEC; test: Antiinflammatory activity in human HUVEC cells assessed as inhibition of LPS-induced IL-8 mRNA expression at 5 uM for 10 mins measured after 4 hrs of LPS challenge by Q-PCR analysis
Outline: (§1)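 hTERT-immortalized HUVEC (HUVECtert) were grown in M199 with 20% FBS, endothelial cell growth supplement and antibiotics. Cells were treated with compounds at 5 μM, then stimulated with TNFα (human recombinant, 100 ng/mL) or LPS (E. coli 055:B5, 300 ng/mL). IL-8 and E-selectin mRNA were measured by qPCR, normalized to β2-microglobulin (Pfaffl method), and expressed as fold over untreated control. Statistics used ANOVA with Bonferroni post-test.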

[2] = tested on: HUVEC; test: Antiinflammatory activity in human HUVEC cells assessed as inhibition of TNF-alpha-induced IL-8 mRNA expression at 5 uM for 10 mins measured after 4 hrs of LPS challenge by Q-PCR analysis; outline: as §1
[3] = tested on: HUVEC; test: Antiinflammatory activity in human HUVEC cells assessed as inhibition of LPS-induced E-selectin mRNA expression at 5 uM for 10 mins measured after 4 hrs of LPS challenge by Q-PCR analysis; outline: as §1
[4] = tested on: HUVEC; test: Antiinflammatory activity in human HUVEC cells assessed as inhibition of TNF-alpha-induced E-selectin mRNA expression at 5 uM for 10 mins measured after 4 hrs of LPS challenge by Q-PCR analysis; outline: as §1
[5] = target: T1, Bile acid receptor/Retinoic acid receptor RXR-alpha (Mus musculus, UniProt P28700+Q60641); test: Agonist activity at full length mouse FXR/RXRalpha expressed in human HEK293 cells assessed as induction of transcriptional activity after 18 hrs by dual luciferase reporter gene assay
T1 sequence (P28700 whole entry): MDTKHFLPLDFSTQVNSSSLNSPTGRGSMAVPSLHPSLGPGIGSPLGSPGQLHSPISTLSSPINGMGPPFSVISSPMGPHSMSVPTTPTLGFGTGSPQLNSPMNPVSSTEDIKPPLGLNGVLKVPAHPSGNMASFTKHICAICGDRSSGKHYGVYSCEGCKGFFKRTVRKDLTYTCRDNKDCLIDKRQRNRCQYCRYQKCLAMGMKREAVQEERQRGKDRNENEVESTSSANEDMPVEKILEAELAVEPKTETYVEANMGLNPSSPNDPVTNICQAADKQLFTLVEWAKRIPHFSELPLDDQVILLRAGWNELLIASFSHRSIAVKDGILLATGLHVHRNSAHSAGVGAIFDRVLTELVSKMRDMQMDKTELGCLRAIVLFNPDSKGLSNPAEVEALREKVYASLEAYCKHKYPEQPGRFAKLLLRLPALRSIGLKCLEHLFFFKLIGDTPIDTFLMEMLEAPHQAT
T1 sequence (Q60641 whole entry): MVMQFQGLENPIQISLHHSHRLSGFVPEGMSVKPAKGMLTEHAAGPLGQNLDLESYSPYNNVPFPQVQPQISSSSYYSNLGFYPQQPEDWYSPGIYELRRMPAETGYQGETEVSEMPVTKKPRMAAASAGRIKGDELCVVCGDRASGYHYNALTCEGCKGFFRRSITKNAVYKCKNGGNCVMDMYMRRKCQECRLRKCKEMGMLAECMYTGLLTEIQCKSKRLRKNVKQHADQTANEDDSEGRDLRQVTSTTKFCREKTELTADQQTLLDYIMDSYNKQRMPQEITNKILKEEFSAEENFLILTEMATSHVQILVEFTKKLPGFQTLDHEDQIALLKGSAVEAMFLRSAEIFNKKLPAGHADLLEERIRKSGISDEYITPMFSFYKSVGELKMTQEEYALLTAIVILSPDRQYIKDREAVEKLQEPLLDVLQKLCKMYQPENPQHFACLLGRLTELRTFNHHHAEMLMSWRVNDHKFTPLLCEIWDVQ

Structure (SMILES)	inhibition [1]	inhibition [2]	inhibition [3]	inhibition [4]	EC50 [5] [µM]
C[C@H](CC[C@H](O)C(C)(C)O)[C@H]1CC[C@@]2(C)C3=C(CC[C@]12C)[C@@]1(C)CCC(=O)C(C)(C)[C@@H]1CC3=O [LUCIDUMOL A]	Active	Active	Active	Active	> 18.6
C[C@H](CCC=C(CO)CO)[C@H]1CC[C@@]2(C)C3=CC[C@H]4C(C)(C)C(=O)CC[C@]4(C)C3=CC[C@]12C [GANODERIOL F]	Active	Active	Active	Active	5
C/C(=C/CC[C@@H](C)[C@H]1C[C@H](O)[C@@]2(C)C3=CC[C@H]4C(C)(C)C(=O)CC[C@]4(C)C3=CC[C@]12C)C(=O)O [GANODERIC ACID TR]	Active	Active	Active	Active	> 14
CC(C)[C@@H](C)/C=C/[C@@H](C)[C@H]1CC[C@@H]2[C@]1(C)CC[C@H]1[C@]23C=C[C@]2(C[C@@H](O)CC[C@]12C)OO3 [ERGOSTEROL PEROXIDE]	Active	Active	Active	Active	0.85
C[C@H](CC[C@H](O)[C@](C)(O)CO)[C@H]1CC[C@@]2(C)C3=CC[C@H]4C(C)(C)C(=O)CC[C@]4(C)C3=CC[C@]12C [GANODERMANONTRIOL]	Active	Active	Active	Active	2.5
